Measurements reported in ChEMBL document CHEMBL2331170, “Synthesis and biological evaluation of novel pyranochalcone derivatives as a new class of microtubule stabilizing agents” (Eur J Med Chem, 2013).
pIC50: −log10 of the molar value.

Experiments:
K562 = test: Cytotoxicity against human K562 cells by MTT assay; assay type: functional, cell-based
Method in brief: (§1)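 Log-phase cells were diluted to 40,000–50,000 cells/mL in medium with 10% FBS, 2 mM glutamine and antibiotics (37 °C, 5% CO₂). They were seeded in 96-well plates and treated with a range of doses. MTT was added for 4 h, the formazan was dissolved in DMSO, and absorbance was read at 590 nm.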

[1] = Cytotoxicity against human LO2 cells by MTT assay; assay type: cell-based; settings: L02; method in brief: as §1
HepG2 [2] = test: Cytotoxicity against human HepG2 cells by MTT assay; assay type: functional, cell-based; method in brief: as §1
A-375 = test: Cytotoxicity against human A375 cells by MTT assay; assay type: functional, cell-based; method in brief: as §1
SK-OV-3 = test: Cytotoxicity against human SKOV3 cells by MTT assay; assay type: functional, cell-based
HCT-8 = test: Cytotoxicity against taxol-resistant human HCT8 cells by MTT assay; assay type: functional, cell-based
NCI-H358 = test: Cytotoxicity against human NCI-H358 cells by MTT assay; assay type: functional, cell-based
Bel-7402 = test: Cytotoxicity against human Bel7402 cells by MTT assay; assay type: functional, cell-based
DU-145 = test: Cytotoxicity against human DU145 cells by MTT assay; assay type: functional, cell-based
HCT-15 = test: Cytotoxicity against human HCT15 cells by MTT assay; assay type: functional, cell-based
MCF7 = test: Cytotoxicity against human MCF7 cells by MTT assay; assay type: functional, cell-based
A2780 = test: Cytotoxicity against taxol-resistant human A2780 cells by MTT assay; assay type: functional, cell-based
[3] = Cytotoxicity against human SPC-A1 cells by MTT assay; assay type: functional, cell-based; settings: SPCA1
[4] = Cytotoxicity against human ES2 cells by MTT assay; assay type: functional, cell-based; settings: ES-2
[5] = Cytotoxicity against human MCF7/ADR cells by MTT assay; assay type: functional, cell-based; settings: NCI/ADR-RES
SK-HEP1 = test: Cytotoxicity against human SKHEP1 cells by MTT assay; assay type: functional, cell-based
HT-29 = test: Cytotoxicity against human HT-29 cells by MTT assay; assay type: functional, cell-based
[6] = Cytotoxicity against human A2780S cells by MTT assay; assay type: functional, cell-based; settings: A2780
[7] = Cytotoxicity against mouse C26 cells by MTT assay; assay type: functional, cell-based
[8] = Cytotoxicity against human H460 cells by MTT assay; assay type: functional, cell-based; settings: NCI-H460
PC-3 = test: Cytotoxicity against human PC3 cells by MTT assay; assay type: functional, cell-based
Tubulin (Sus scrofa) [9] = target: T1, Tubulin (Sus scrofa) (UniProt P02554+P02550); test: Stabilization of purified pig brain tubulin polymerization at 5 uM measured every 30 seconds by spectrophotometry
Method in brief: (§2)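 It was pre-incubated 5 min with compound (5, 10, 20 μM), Taxol (5, 20 μM) or DMSO. GTP was added to 1 mM final to start assembly, followed as the rise in absorbance at 340 nm at 37 °C.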

HepG2 [10] = test: Antitumor activity against human HepG2 cells xenografted in Balb/C mouse assessed as tumor growth inhibition rate at 5 mg/kg administered every 4 days for 3 weeks measured on day 20; assay type: functional; settings: read-out: TGI
Method in brief: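 HepG2 cells (5 × 10⁶/mouse) in HBSS implanted in the right flank of 5–6-week-old female Balb/C and athymic nude mice, six per group. Dosing began once tumors reached ~100 mm³: three weeks at 2.5, 5 or 10 mg/kg every two days, or Taxol 5 mg/kg every four days; controls got physiological saline. Tumor volume = π/6 × length × width². T/C (%) = treated/control tumor volume × 100. Inhibition = (1 − treated/control tumor weight) × 100.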

Tubulin (Sus scrofa) [11] = target: T1, Tubulin (Sus scrofa); test: Stabilization of purified pig brain tubulin polymerization at 20 uM measured every 30 seconds by spectrophotometry; method in brief: as §2
HepG2 [12] = test: Antitumor activity against human HepG2 cells xenografted in Balb/C mouse assessed as tumor volume T/C ratio at 5 mg/kg administered every 4 days for 3 weeks measured on day 20 relative to control

T1 sequence (P02550 whole entry, looked up): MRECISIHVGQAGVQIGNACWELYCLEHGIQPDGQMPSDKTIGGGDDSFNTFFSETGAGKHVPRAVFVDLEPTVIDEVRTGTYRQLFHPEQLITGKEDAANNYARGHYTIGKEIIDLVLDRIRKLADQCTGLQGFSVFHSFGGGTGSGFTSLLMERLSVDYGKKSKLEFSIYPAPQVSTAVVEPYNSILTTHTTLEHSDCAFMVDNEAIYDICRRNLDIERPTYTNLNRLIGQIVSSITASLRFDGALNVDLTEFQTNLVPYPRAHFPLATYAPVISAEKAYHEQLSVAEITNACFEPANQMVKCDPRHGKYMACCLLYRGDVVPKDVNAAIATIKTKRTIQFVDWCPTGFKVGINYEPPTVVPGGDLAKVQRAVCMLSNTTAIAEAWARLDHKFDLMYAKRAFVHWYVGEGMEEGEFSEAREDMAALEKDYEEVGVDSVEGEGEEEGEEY
T1 sequence (P02554 whole entry, looked up): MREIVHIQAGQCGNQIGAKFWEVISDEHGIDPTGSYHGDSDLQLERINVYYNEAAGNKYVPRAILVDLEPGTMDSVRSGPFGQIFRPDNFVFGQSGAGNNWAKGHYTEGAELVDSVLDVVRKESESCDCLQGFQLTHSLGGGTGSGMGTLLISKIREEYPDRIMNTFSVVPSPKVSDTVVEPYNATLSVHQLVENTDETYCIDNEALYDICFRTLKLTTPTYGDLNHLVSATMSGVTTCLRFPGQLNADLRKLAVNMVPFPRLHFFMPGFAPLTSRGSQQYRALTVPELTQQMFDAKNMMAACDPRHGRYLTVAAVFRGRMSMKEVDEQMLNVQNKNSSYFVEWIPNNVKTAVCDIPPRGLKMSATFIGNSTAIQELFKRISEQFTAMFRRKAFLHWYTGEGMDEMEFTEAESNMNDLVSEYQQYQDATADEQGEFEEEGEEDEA

| Compound | pIC50 (K562) | pIC50 [1] | pIC50 (HepG2 [2]) | pIC50 (A-375) | further results |
| --- | --- | --- | --- | --- | --- |
| COc1ccc(/C=C/C(=O)c2ccc(OC)c3c2OC(C)(C)C=C3)cc1OCCCN(C)C | 5.53 | 5.07 | 5.26 | 5.39 | – |
| COc1ccc(/C=C/C(=O)c2ccc(OC)c3c2OC(C)(C)C=C3)cc1OC(=O)c1ccco1 | 6.35 | < 5.00 | 6.43 | 6.17 | – |
| COc1cc2c(c(OC)c1OC)-c1ccc(OC)c(=O)cc1[C@@H](NC(C)=O)CC2 [COLCHICINE] | – | – | – | – | pIC50 (SK-OV-3): 6.92; pIC50 (HCT-8): 4.93; pIC50 (NCI-H358): 7.70; pIC50 (Bel-7402): 5.88; pIC50 (DU-145): 6.52; pIC50 (HCT-15): 7.10; pIC50 (MCF7): 6.54; pIC50 (A2780): < 4.70; pIC50 [3]: 4.10; pIC50 [4]: 7.05; pIC50 [5]: 5.51; pIC50 (SK-HEP1): 6.77; pIC50 (HT-29): 7.70; pIC50 [6]: 7.70; pIC50 [7]: 5.76; pIC50 [8]: 4.57; pIC50 (PC-3): 7.40 |
| COc1ccc(/C=C/C(=O)c2ccc(OC)c3c2OC(C)(C)C=C3)cc1 [MILLEPACHINE] | – | < 4.70 | – | 5.45 | – |
| COc1ccc(/C=C/C(=O)c2ccc(OC)c3c2OC(C)(C)C=C3)cc1OC(=O)C(C)C | 6.24 | < 5.00 | 6.60 | 6.51 | – |
| COc1ccc(/C=C/C(=O)c2ccc(OC)c3c2OC(C)(C)C=C3)cc1OC(=O)Cc1ccc(Cl)c(Cl)c1 | 6.37 | < 5.00 | 6.22 | 6.15 | – |
| COc1ccc(/C=C/C(=O)c2ccc(OC)c3c2OC(C)(C)C=C3)cc1OCCN1CCCCC1 | 5.68 | 5.04 | 5.36 | 5.52 | – |
| COc1ccc(/C=C/C(=O)c2ccc(OC)c3c2OC(C)(C)C=C3)cc1OC(=O)CCCc1ccc(N(CCCl)CCCl)cc1 | 6.33 | < 5.00 | 6.15 | 5.04 | – |
| COc1ccc(/C=C/C(=O)c2ccc(OC)c3c2OC(C)(C)C=C3)cc1OCC=C(C)C | < 5.00 | < 5.00 | < 5.00 | < 5.00 | – |
| COc1ccc(/C=C/C(=O)Oc2cc(/C=C/C(=O)c3ccc(OC)c4c3OC(C)(C)C=C4)ccc2OC)cc1 | 6.42 | 4.74 | 6.37 | 5.58 | – |
| COc1ccc(/C=C/C(=O)c2ccc(OC)c3c2OC(C)(C)C=C3)cc1OS(=O)(=O)c1ccc(C)cc1 | 5.11 | < 5.00 | 5.44 | 5.62 | – |
| COc1ccc(/C=C/C(=O)c2ccc(OC)c3c2OC(C)(C)C=C3)cc1O | 6.20 | < 5.00 | 6.35 | 6.10 | – |
| COc1ccc(/C=C/C(=O)c2ccc(OC)c3c2OC(C)(C)C=C3)cc1OC(=O)c1ccc(Br)cc1 | 5.95 | 5.08 | 6.17 | 6.38 | – |
| CC(=O)O[C@H]1C(=O)[C@@]2(C)[C@H]([C@H](OC(=O)c3ccccc3)[C@]3(O)C[C@H](OC(=O)[C@H](O)[C@@H](NC(=O)c4ccccc4)c4ccccc4)C(C)=C1C3(C)C)[C@]1(OC(C)=O)CO[C@@H]1C[C@@H]2O [PACLITAXEL] | – | – | – | – | pIC50 (SK-OV-3): 7.00; pIC50 (HCT-8): 4.88; pIC50 (NCI-H358): 8.00; pIC50 (Bel-7402): < 5.70; pIC50 (DU-145): 7.52; Activity (Tubulin (Sus scrofa) [9]): 6.3%; pIC50 (HCT-15): 6.92; pIC50 (MCF7): 6.18; inhibition in vivo at 5 mg/kg (HepG2 [10]): 59.1%; Activity (Tubulin (Sus scrofa) [11]): 23.8%; pIC50 (A2780): 5.08; pIC50 [3]: 5.28; pIC50 [4]: 7.00; T/C at 5 mg/kg (HepG2 [12]): 32.4%; pIC50 [5]: 5.16; pIC50 (SK-HEP1): 6.62; pIC50 (HT-29): 6.35; pIC50 [7]: 5.98; pIC50 [8]: 4.62; pIC50 (PC-3): 6.85 |
